According to ChEMBL document CHEMBL4351001, “2-Aminoimidazole-based antagonists of the 5-HT6 receptor - A new concept in aminergic GPCR ligand design” (Eur J Med Chem, 2019):
≈ marks a conversion by molar mass, not a printed value.

Legend:
[1] = molecular target: T1, 5-hydroxytryptamine receptor 6 (Homo sapiens, UniProt P50406); assay: Antagonist activity at human 5HT6 receptor expressed in HEK293 cells assessed as inhibition of 5-CT induced cAMP production measured after 30 mins by TR-FRET assay; format: functional, cell-based
T1 sequence (P50406 whole entry): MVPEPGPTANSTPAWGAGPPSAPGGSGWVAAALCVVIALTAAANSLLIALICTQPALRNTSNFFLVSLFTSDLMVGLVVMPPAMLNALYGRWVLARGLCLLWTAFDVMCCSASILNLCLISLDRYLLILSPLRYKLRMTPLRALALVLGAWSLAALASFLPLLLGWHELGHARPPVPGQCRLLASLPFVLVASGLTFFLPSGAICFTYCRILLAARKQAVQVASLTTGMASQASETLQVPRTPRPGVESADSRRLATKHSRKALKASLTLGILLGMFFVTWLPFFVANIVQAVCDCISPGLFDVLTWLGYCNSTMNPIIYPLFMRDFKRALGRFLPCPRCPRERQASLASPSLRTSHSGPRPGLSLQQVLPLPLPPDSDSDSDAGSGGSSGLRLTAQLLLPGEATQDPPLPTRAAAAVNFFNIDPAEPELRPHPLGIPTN

[2] = molecular target: T2, Alpha-1A adrenergic receptor (Rattus norvegicus) (UniProt P43140); assay: Displacement of [3H] prazosin from rat alpha 1A adrenergic receptor at 10^-6 M measured after 60 mins by scintillation counter method relative to control
T2 sequence (whole entry): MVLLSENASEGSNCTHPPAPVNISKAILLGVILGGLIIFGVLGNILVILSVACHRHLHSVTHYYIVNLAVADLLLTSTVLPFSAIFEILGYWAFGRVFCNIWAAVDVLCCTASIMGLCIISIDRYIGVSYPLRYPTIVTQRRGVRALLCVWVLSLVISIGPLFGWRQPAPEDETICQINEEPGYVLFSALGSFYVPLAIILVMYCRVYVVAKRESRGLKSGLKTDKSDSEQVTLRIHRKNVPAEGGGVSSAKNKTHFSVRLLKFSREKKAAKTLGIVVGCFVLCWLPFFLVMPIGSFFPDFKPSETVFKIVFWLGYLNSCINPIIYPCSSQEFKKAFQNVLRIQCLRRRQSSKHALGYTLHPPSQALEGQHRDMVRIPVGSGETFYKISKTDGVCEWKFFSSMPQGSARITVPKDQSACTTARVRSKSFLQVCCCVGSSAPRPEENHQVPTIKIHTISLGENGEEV

[3] = molecular target: Histamine H1 receptor (Homo sapiens) (UniProt P35367); assay: Displacement of [3H] pyrilamine from human recombinant H1 histamine receptor at 10^-6 M measured after 60 mins by scintillation counting method relative to control
Sequence of Histamine H1 receptor (Homo sapiens) (P35367 whole entry): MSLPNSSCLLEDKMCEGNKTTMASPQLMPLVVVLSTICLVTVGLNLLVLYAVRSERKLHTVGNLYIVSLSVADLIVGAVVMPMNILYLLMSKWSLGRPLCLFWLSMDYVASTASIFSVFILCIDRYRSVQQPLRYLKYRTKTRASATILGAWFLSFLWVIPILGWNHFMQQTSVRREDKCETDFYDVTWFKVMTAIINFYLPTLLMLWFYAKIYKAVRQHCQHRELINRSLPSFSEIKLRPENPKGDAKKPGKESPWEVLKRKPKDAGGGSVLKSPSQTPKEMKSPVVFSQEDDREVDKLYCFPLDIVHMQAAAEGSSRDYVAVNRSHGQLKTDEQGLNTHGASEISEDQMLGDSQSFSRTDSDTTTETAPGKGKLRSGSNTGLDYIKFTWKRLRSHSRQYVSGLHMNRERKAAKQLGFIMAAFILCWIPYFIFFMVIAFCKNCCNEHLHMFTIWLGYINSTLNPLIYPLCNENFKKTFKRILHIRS

[4] = molecular target: T3, 5-hydroxytryptamine receptor 2C (Homo sapiens) (UniProt P28335); assay: Displacement of [3H]mesulergine from human recombinant 5HT2C serotonin receptor at 10^-6M incubated for 120 mins by scintillation counter method relative to control
T3 sequence (whole entry): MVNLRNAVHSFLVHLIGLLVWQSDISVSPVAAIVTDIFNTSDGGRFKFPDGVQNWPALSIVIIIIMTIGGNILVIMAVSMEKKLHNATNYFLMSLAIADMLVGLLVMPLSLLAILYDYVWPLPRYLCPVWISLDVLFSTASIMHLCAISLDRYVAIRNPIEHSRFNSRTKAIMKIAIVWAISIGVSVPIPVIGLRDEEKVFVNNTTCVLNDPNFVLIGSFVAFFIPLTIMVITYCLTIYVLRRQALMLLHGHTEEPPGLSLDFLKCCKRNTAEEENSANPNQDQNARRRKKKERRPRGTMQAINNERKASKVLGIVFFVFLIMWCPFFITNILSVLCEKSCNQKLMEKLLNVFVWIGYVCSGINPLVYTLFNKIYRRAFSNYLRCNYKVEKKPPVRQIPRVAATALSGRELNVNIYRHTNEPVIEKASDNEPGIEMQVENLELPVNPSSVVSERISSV

[5] = molecular target: 5-hydroxytryptamine receptor 2B (Homo sapiens) (UniProt P41595); assay: Antagonist activity at human recombinant 5HT2B receptor expressed in CHOK1 cells at 10^-6 M measured after 30 mins by HTRF assay relative to control; format: cell-based; design: scale not given: the % may be the effect or the level left
Sequence of 5-hydroxytryptamine receptor 2B (Homo sapiens) (P41595 whole entry): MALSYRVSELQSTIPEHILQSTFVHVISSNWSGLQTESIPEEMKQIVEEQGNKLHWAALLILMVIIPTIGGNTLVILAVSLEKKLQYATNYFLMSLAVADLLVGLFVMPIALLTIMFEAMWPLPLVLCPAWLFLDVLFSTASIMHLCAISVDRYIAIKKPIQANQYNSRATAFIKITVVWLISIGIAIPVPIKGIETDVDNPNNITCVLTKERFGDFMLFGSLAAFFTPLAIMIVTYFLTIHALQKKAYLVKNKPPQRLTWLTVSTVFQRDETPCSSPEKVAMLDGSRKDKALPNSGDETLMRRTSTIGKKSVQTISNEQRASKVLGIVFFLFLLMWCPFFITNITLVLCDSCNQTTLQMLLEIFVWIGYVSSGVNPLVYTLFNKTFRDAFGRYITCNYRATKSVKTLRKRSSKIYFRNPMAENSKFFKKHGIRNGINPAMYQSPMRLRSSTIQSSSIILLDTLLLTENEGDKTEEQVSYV

[6] = molecular target: T4, 5-hydroxytryptamine receptor 1A (Homo sapiens, UniProt P08908); assay: Displacement of [3H]-8-OH-DPAT from human 5HT1A receptor expressed in HEK293 cells incubated for 1 hr by liquid scintillation counter method; format: cell-based
T4 sequence (P08908 whole entry): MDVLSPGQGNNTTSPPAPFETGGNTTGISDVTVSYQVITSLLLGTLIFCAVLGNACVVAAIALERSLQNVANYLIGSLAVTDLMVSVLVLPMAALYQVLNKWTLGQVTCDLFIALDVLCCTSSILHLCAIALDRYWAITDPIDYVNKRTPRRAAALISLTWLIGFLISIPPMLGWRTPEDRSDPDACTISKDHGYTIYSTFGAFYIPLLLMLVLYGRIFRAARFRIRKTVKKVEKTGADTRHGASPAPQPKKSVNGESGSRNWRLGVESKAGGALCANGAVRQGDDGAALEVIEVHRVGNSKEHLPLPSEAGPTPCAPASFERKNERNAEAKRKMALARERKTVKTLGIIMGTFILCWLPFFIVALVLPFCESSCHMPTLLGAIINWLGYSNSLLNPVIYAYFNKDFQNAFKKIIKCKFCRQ
Outline: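 HEK293 cells stably expressing human 5-HT1AR; membranes in 50 mM Tris–HCl, 0.1 mM EDTA, 4 mM MgCl2, 10 μM pargyline, 0.1% ascorbate; incubated 1 h at room temperature, then filtered. Nonspecific binding defined with 10 μM 5-HT.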

[7] = molecular target: 5-hydroxytryptamine receptor 2A (Homo sapiens, UniProt P28223); assay: Displacement of [3H]ketanserin from human 5HT2A receptor expressed in CHOK1 cells incubated for 1 hr by liquid scintillation counter method; format: cell-based; conditions: read-out: Ki
Sequence of 5-hydroxytryptamine receptor 2A (P28223 whole entry): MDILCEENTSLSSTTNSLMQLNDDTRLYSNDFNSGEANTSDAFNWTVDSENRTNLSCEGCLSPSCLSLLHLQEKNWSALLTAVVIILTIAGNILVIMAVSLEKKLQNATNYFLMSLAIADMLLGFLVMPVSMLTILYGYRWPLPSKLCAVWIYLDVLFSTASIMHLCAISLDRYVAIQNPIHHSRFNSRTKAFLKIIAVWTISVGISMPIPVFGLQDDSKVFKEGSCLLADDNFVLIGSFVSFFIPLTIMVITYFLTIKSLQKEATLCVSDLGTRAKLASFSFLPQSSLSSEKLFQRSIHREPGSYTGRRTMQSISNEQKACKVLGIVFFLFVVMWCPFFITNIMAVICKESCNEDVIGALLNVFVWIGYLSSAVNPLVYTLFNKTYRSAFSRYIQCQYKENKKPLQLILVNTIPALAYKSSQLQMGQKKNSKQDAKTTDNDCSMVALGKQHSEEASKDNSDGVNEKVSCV

[8] = molecular target: T1, 5-hydroxytryptamine receptor 6; assay: Displacement of [3H]LSD from human 5HT6 receptor expressed in HEK293 cells measured after 1 hr by liquid scintillation counter method; format: cell-based
[9] = molecular target: 5-hydroxytryptamine receptor 7 (Homo sapiens, UniProt P34969); assay: Displacement of [3H]-5-CT from human 5HT7 receptor expressed in HEK293 cells measured after 1 hr by liquid scintillation counter method; format: cell-based
Sequence of 5-hydroxytryptamine receptor 7 (P34969 whole entry): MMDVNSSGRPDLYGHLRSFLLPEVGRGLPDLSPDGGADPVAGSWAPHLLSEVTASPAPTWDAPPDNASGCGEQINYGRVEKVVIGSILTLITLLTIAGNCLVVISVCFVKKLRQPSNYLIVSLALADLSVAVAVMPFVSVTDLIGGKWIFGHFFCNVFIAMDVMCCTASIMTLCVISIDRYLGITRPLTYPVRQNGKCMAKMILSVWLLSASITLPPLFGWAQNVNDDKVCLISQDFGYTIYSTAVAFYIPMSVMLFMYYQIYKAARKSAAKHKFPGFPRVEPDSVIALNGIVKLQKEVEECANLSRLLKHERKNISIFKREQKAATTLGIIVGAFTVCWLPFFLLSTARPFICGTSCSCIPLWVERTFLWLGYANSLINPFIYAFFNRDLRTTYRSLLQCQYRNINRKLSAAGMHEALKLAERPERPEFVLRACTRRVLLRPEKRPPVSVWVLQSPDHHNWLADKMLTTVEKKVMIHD

[10] = Solubility of compound in water; format: physicochemical
[11] = Stability of compound in rat liver microsomes; format: ADME, Microsome
Outline: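 Incubation in triplicate with rat liver microsomes at 37°C with NADP, G6P, G6P dehydrogenase and MgCl2. Verapamil and donepezil served as microsomal activity standards.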

[12] = in vitro; conditions: rat
[13] = in vitro; conditions: rat; remark: listed apart in the source
[14] = molecular target: D(2) dopamine receptor (Homo sapiens, UniProt P14416); assay: Displacement of [3H]-methylspiperone from human D2 long receptor expressed in HEK293 cells measured after 1 hr by liquid scintillation counter method; format: cell-based
Sequence of D(2) dopamine receptor (P14416 whole entry): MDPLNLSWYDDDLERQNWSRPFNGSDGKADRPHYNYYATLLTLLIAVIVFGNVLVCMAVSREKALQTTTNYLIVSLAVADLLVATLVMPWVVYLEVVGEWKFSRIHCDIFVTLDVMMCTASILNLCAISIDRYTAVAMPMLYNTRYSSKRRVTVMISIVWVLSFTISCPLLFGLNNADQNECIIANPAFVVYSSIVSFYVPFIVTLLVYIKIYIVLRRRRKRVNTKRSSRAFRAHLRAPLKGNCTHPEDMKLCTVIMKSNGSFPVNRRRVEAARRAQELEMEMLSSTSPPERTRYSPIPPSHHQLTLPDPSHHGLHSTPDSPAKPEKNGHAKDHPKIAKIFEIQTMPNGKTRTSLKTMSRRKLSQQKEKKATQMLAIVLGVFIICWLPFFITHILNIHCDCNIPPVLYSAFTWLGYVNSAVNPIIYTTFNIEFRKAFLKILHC
Outline: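 HEK293 membranes stably expressing human D2L receptor, incubated 1 h at 37°C, then filtered and retained radioactivity counted; (+)-butaclamol 1 μM defines nonspecific binding. Tested in triplicate at 7–8 concentrations (10⁻¹¹–10⁻⁴ M); Ki via Cheng-Prusoff, averaged over at least two independent experiments.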

[15] = molecular target: T5, Muscarinic acetylcholine receptor M1 (Homo sapiens) (UniProt P11229); assay: Displacement of [3H] pirenzepine from human recombinant muscarinic M1 receptor at 10^-6 M measured after 60 mins by scintillation counter method relative to control
T5 sequence (whole entry): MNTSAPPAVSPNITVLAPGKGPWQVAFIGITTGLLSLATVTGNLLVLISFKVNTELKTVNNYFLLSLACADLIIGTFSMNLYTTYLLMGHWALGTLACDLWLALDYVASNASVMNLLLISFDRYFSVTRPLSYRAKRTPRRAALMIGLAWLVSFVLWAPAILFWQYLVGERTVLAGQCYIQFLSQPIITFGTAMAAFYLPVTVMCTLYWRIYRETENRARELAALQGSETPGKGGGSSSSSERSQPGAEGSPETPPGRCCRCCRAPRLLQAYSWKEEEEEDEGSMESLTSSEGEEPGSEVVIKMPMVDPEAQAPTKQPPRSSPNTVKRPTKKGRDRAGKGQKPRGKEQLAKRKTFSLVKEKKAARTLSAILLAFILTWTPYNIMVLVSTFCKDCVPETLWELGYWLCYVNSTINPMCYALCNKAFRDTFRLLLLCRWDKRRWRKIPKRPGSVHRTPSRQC

CC(=O)Nc1nc(C)c(-c2cn(S(=O)(=O)c3ccccc3)c3ccccc23)[nH]1 [listing 1 of 2 here]
Kb [1]: 0.0013 µM | inhibition [2]: -1.5% | inhibition [3]: -5.9% | inhibition [4]: 22.4% | Activity [5]: -1.9%

O=S(=O)(c1ccccc1)n1cc(-c2c[n+]3cccnc3[nH]2)c2ccccc21.[Br-]
Ki ([6]; read-out: Ki): > 10 µM | Ki [7]: > 10 µM | Ki [8]: 0.05 µM | Ki ([9]; read-out: Ki): > 10 µM | solubility ([10]; buffer): Soluble | Stability [11]: Unstable | microsomal CLint ([12]; microsomes): 230 µL/min/mg | half-life ([13]; microsomes): 6 min

Fc1ccc2c(CCNCc3cccc(OCC(F)(F)C(F)F)c3)c[nH]c2c1 [IDALOPIRDINE]
microsomal CLint ([12]; microsomes): 99.3 µL/min/mg

CC(=O)N1CCCn2c1nc(C)c2-c1cn(S(=O)(=O)c2ccccc2)c2ccccc12
Ki ([6]; read-out: Ki): > 10 µM | Ki [7]: > 10 µM | solubility ([10]; buffer): Insoluble

CC(=O)Nc1nc(C)c(-c2cn(S(=O)(=O)c3ccccc3)c3ccccc23)[nH]1 [listing 2 of 2 here]
Ki ([6]; read-out: Ki): > 10 µM | Ki [7]: > 10 µM | Ki [14]: > 10 µM | Ki [8]: 0.025 µM | Ki ([9]; read-out: Ki): > 10 µM | solubility ([10]; buffer): Insoluble | Stability [11]: Stable | microsomal CLint ([12]; microsomes): 7.3 µL/min/mg | half-life ([13]; microsomes): 190 min

CCC(=O)Nc1nc(C)c(-c2cccc3c2ccn3S(=O)(=O)c2ccccc2)[nH]1
Ki ([6]; read-out: Ki): > 10 µM | Ki [7]: > 10 µM | solubility ([10]; buffer): Insoluble

CC(=O)N1CCn2c1nc(C)c2-c1cn(S(=O)(=O)c2ccccc2)c2ccccc12
Ki ([6]; read-out: Ki): > 10 µM | Ki [7]: > 10 µM | solubility ([10]; buffer): Insoluble

Cl.Nc1ncc(-c2cn(S(=O)(=O)c3ccccc3)c3ccccc23)[nH]1
Ki ([6]; read-out: Ki): 0.126 µM | Ki [7]: 0.891 µM | solubility ([10]; buffer): Soluble

COc1ccc2c(c1)c(-c1[nH]c(N)nc1C)cn2S(=O)(=O)c1cccc(F)c1.Cl
Ki ([6]; read-out: Ki): > 10 µM | Ki [7]: 1.12 µM | solubility ([10]; buffer): Soluble

CCC(=O)Nc1nc(C)c(-c2cn(S(=O)(=O)c3cccc(F)c3)c3ccc(OC)cc23)[nH]1
Ki ([6]; read-out: Ki): > 10 µM | Ki [7]: > 10 µM | solubility ([10]; buffer): Insoluble

COc1ccc2c(c1)c(-c1[nH]c(NCC(F)F)nc1C)cn2S(=O)(=O)c1ccccc1
Ki ([6]; hek293): Not Active | Ki [7]: 1.23 µM | Ki [14]: 3.98 µM | Ki [8]: 0.021 µM | Ki ([9]; hek293): Not Active | Kb [1]: 0.013 µM | inhibition [2]: 4% | inhibition [3]: 1% | inhibition [15]: -4% | inhibition [4]: 28% | solubility ([10]; water, read-out: solubility): 1000 to 10000 µg/mL (≈ 2.24 to 22.4 mM) | microsomal CLint ([12]; liver microsomes): 39 µL/min/mg | half-life ([13]; liver microsomes): 36 min

CCc1nc(N)[nH]c1-c1cn(S(=O)(=O)c2ccccc2)c2ccc(OC)cc12.Cl
Ki ([6]; read-out: Ki): > 10 µM | Ki [7]: 0.661 µM | solubility ([10]; buffer): Soluble

CC(=O)Nc1nc(C)c(-c2ccc3ccn(S(=O)(=O)c4ccccc4)c3c2)[nH]1
Ki [7]: > 10 µM | inhibition [2]: -4.2% | inhibition [3]: -1.9%

COc1ccc2c(c1)c(-c1[nH]c(NC(C)=O)nc1C)cn2S(=O)(=O)c1cccc(F)c1
Ki ([6]; read-out: Ki): > 10 µM | Ki [7]: > 10 µM | solubility ([10]; buffer): Insoluble

COc1ccc2c(c1)c(-c1[nH]c(NCCc3ccccc3)nc1C)cn2S(=O)(=O)c1ccccc1
Ki ([6]; hek293): Not Active | Ki [7]: 1.91 µM | Ki [14]: 2.14 µM | Ki [8]: 0.083 µM | Ki ([9]; hek293): Not Active | solubility ([10]; buffer): Insoluble

COc1ccc2c(c1)c(-c1[nH]c3nccc[n+]3c1C)cn2S(=O)(=O)c1ccccc1.[Br-]
Ki ([6]; read-out: Ki): > 10 µM | Ki [7]: > 10 µM | solubility ([10]; buffer): Soluble

COc1ccc2c(c1)c(-c1[nH]c(NC(=O)Cc3ccccc3)nc1C)cn2S(=O)(=O)c1ccccc1
Ki [7]: > 10 µM | Ki [14]: > 10 µM | Ki [8]: 0.003 µM | Ki ([9]; read-out: Ki): > 10 µM | solubility ([10]; buffer): Insoluble

O=S(=O)(c1ccccc1)c1cnc2c(N3CCNCC3)cccc2c1 [INTEPIRDINE]
microsomal CLint ([12]; liver microsomes): 6.6 µL/min/mg

COc1ccc2c(c1)c(-c1c(C)nc(N)n1CC(F)F)cn2S(=O)(=O)c1ccccc1
Ki ([6]; hek293): Not Active | Ki [7]: 3.24 µM | Ki [14]: 3.8 µM | Ki [8]: 0.157 µM | Ki ([9]; hek293): Not Active | solubility ([10]; buffer): Insoluble

CCC(=O)Nc1nc(C)c(-c2cn(S(=O)(=O)c3ccccc3)c3ccc(OC)cc23)[nH]1
Ki [14]: > 10 µM | Ki [8]: 0.014 µM | Ki ([9]; read-out: Ki): > 10 µM | solubility ([10]; buffer): Insoluble | Stability [11]: Stable | microsomal CLint ([12]; microsomes): 17.1 µL/min/mg | half-life ([13]; microsomes): 81 min

Cc1nc(N)[nH]c1-c1ccc2ccn(S(=O)(=O)c3ccccc3)c2c1.Cl
Ki ([6]; read-out: Ki): > 10 µM | Ki [7]: 1.17 µM | Ki [14]: 0.708 µM | Ki [8]: 0.004 µM | Ki ([9]; read-out: Ki): 0.776 µM | solubility ([10]; buffer): Soluble | Stability [11]: Unstable | microsomal CLint ([12]; microsomes): 104 µL/min/mg | half-life ([13]; microsomes): 13 min
